Series [1] in a line: Inhibition of Wnt signalling in human STF/293 cells assessed as suppression of TCF/beta-catenin-mediated transcriptional activity after 24 hrs by superTOPflash reporter gene assay. The settings on record: STF/293, 24 h. The format is cell-based.
A short description of series [2]: Cytotoxicity against human STF/293 cells assessed as reduction in cell viability at 2 to 10 uM after 24 hrs by fluorescein diacetate based assay. It counts as toxicity. The settings on record: hek293, 24 h.
Series [3] in a line: Cytotoxicity against human STF/293 cells assessed as reduction in cell viability at 0.5 to 2 uM after 24 hrs by fluorescein diacetate based assay. The format is toxicity. The settings on record: hek293, 24 h.
Series [4] in a line: Inhibition of Wnt signalling in human STF/293 cells assessed as decrease in beta-catenin levels after 24 hrs by Western blot analysis. It counts as cell-based. The procedure, abridged: (§1)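 STF/293 cells were exposed to the test agent and lysed. Lysates were immunoblotted for β-catenin, c-myc and PPARδ, with β-actin as the protein loading control.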
For orientation: In western blotting, separated proteins are transferred to a membrane and probed.

Series [5] can be described thus: Inhibition of Wnt signalling in human STF/293 cells assessed as decrease in c-myc levels after 24 hrs by Western blot analysis. It counts as cell-based. An outline of the steps:
as §1

Series [6] in a line: Inhibition of Wnt signalling in human STF/293 cells assessed as decrease in PPARdelta levels after 24 hrs by Western blot analysis. It counts as cell-based. An outline of the steps:
as §1

Series [7] is described as follows: Cytotoxicity against human STF/293 cells assessed as reduction in cell viability at 10 to 40 uM after 24 hrs by fluorescein diacetate based assay. The format is toxicity. To be noted: hek293, 24 h.
Series [8] in a line: Inhibition of Wnt signalling in human SW480 cells assessed as decrease in beta-catenin level in nucleus at 20 to 60 uM after 24 hrs by Western blot analysis. It counts as cell-based. The procedure, abridged: (§2)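 SW480 colon cancer cells were treated, then whole, cytoplasmic and nuclear lysates were prepared. These were immunoblotted with anti-β-catenin and anti-c-myc antibodies. β-Actin served as the cytoplasmic fraction control and histone H1 as the nuclear fraction control.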

Series [9] in a line: Inhibition of Wnt signalling in human SW480 cells assessed as decrease in c-myc level after 24 hrs by Western blot analysis. It counts as cell-based. The procedure, abridged: as §2

Structures are written as SMILES. Activity calls are given as the source filed them. No cut-off for these calls is given here.

One may read the IC50 as the concentration needed to halve the response being measured. Consider `COc1cc2c(cc1O)CCn1c-2cc2ccc(O)c(OC)c2c1=O`, for which the IC50 in series [1] was determined as 8.7 µM. Moreover, in [2], the Activity result is “Non-Toxic”.
`COc1ccc2c(c1)C(=O)c1nccc3cc4c(c-2c13)OCO4` [ATHEROSPERMIDINE]: the IC50 in series [1] came to 7.1 µM. For the same compound, in series [2], the Activity entry is listed as “Non-Toxic”.
In the case of `COc1cc2c(cc1OC)-c1cc3ccc(OC)c(OC)c3c(=O)n1CC2`, the IC50 in series [1] was determined as 0.6 µM. Further, in [3], the Activity entry is “Non-Toxic”.
`O=C1c2ccccc2-c2c3c(cc4ccnc1c24)OCO3` [LIRIODENINE]: in series [1], the IC50 is 0.6 µM. Besides, in series [3], the Activity result is “Non-Toxic”. Further, the inhibition entry in [4], in [5] and in series [6] was “Dose-dependent effect” each time.
`COc1ccc2c(c1)c(-c1c3c4c(cc5c(c4c4ccc(OC)cc14)OCO5)CCN3)c1c3c(cc4c(c32)OCO4)CCN1` [BIDEBILINE E]: in series [1], the IC50 came to 20.2 µM. For the same compound, the Activity result in series [7] is given as “Non-Toxic”. The inhibition entry in [8] is “Active”. Moreover, in [9], the inhibition result is “Dose-dependent effect”.

For the origin of these results see ChEMBL document CHEMBL3868584, “Cerasoidine, a Bis-aporphine Alkaloid Isolated from Polyalthia cerasoides during Screening for Wnt Signal Inhibitors” (J Nat Prod, 2016).
